# Reference: ChEMBL document CHEMBL4513216, “Probing the Open Global Health Chemical Diversity Library for Multistage-Active Starting Points for Next-Generation Antimalarials” (ACS Infect Dis, 2020)
# Assay: Toxicity liver stage against HepG2, at 10uM
# Format: cell-based
# Parameters: test concentration 10 uM, cell line HepG2-A16-CD81EGFP
# Conditions: human, HepG2-A16-CD81EGFP cells; read-out: INHIBITION
# How it was run: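 Uninfected HepG2-A16-CD81EGFP cells, 3 × 10^3 per well, 1536-well, plated on prespotted compound at 10 μM final, parasite-free screening media added to match infected plates; puromycin 10 μM positive, DMSO 0.5% negative; run in parallel with 48 h PbLuc assay at 37 °C, 5% CO2; viability by CellTiter-Glo luminescence, normalized to controls.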
row,SMILES,cytotoxicity at 10 µM
1,Cc1ncoc1C(=O)N1CCCC(C(=O)c2cccc(OC(C)C)c2)C1 (stereo unspecified),8.84%
2,CCNC(=O)NC[C@H]1C[C@@H]2CCN1C[C@@H]2c1cc(-c2cccs2)nn1C,-5.72%
3,Cc1n[nH]c2c1C(c1ccc(O)cc1)SCC(=O)N2 (stereo unspecified),10.6%
4,c1ccc(CNc2nc(N3CCOCC3)nc3nccnc23)cc1,10.5%
5,Cc1cc(CN2CCC(CNS(=O)(=O)c3ccccc3Cl)CC2)c(C)o1,9.51%
6,CN1CCN(C(=O)[C@H]2CC[C@@H]3[C@@H](CCN3Cc3nccs3)O2)CC1,5.41%
7,CCN1CCN(C(=O)Cn2nc(C(F)(F)F)c(Br)c2C2CC2)CC1,-8.78%
8,O=C(COc1ccc2c(c1)OCO2)NCc1ccco1,3.22%
9,CC1(C)CC2(CCO1)NC(=O)c1cc(Br)ccc1-n1nnnc12 (stereo unspecified),5.97%
10,Cc1ccc(CNC(=O)c2nn(C)c3c2CS(=O)(=O)CC3)o1,6.14%
11,COc1ccccc1CNC(=O)Cn1ncc2c1c(C)nn2C,10.6%
12,Cc1cccc(CN2CCC(c3nnsc3S(C)(=O)=O)CC2)n1,-8.69%
13,C=Cn1ncc(CN2C[C@@H]3CCCN3C[C@@H]2CCSC)c1C,0.026%
14,c1ncc(Nc2nccc(C3CCCCN3CC3CCCCC3)n2)cn1 (stereo unspecified),3.32%
15,CN(C)CCN(Cc1cccc(F)c1)C(=O)c1ccn(C)c(=O)c1,-3.92%
16,CN1CCCC(CNC(=O)N(C)Cc2ccc(Cl)c(F)c2)C1 (stereo unspecified),1.36%
17,O=C(CN1CCc2cncnc2C1)NC1CCCCNC1=O (stereo unspecified),7.36%
18,O=C(NCC1(O)CCC1)c1c(O)cc(Cl)cc1Cl,0.924%
19,CC1CCCCN1C(=O)COc1nc(Cc2ccc(F)cc2)no1 (stereo unspecified),1.43%
20,COc1ncnc(N)c1CNCc1ccccc1-n1cccn1,-24.4%
21,O=C(NCC[S+]([O-])c1ccccc1)c1ccc2[nH]c(=O)[nH]c2c1 (stereo unspecified),3.18%
22,CCc1c(C(=O)Nc2ccc(F)c(C(=O)NC)c2)cnn1CC(C)C,14.7%
23,CN(C)c1ncccc1NC(=O)COC1CCCC1,0.189%

row,SMILES,cytotoxicity at 10 µM
1,CCOc1ccccc1C(N)CC(C)C (stereo unspecified),-0.857%
2,CC(O)(CNC(=O)NCCc1ccc2c(c1)CCO2)c1ccsc1 (stereo unspecified),7.4%
3,Cc1cc(CNCC2CNc3ccnn3C2)no1 (stereo unspecified),-6.06%
4,NC(=O)C1CCCN1Cc1nccn1CC(F)(F)F (stereo unspecified),12.2%
5,Cc1nc(C(=O)N(C)C)nn1-c1ccccc1C(C)C,-0.665%
6,Fc1cccc(C2CCCN2Cc2nnnn2C2CC2)c1 (stereo unspecified),2.8%
7,c1cc(-c2noc(CN3CCc4c(ncn4C4CC4)C3)n2)cs1,4.71%
8,Cc1ncc(CN(C)c2nc3c(cnn3C(C)(C)C)c(=O)[nH]2)s1,-19.2%
9,Cc1nc(C(C)(C)C)sc1C(=O)NCCn1ccnc1,-0.586%
10,CN(Cc1nnc2n1CCC2)S(=O)(=O)c1cc(Br)ccc1Br,0.392%
11,CNC(=O)CC1CCN(C(=O)NCc2coc3ccccc23)CC1,-11.4%
12,CC(C(=O)N1CCCCCC1)N1CCN(c2nccs2)CC1 (stereo unspecified),11.7%
13,CC(=O)N1CCCN(C(=O)NCCCN(C)S(C)(=O)=O)CC1,-2.44%
14,O=C(NCC(CO)Cc1cccc(OC(F)(F)F)c1)c1cnccn1 (stereo unspecified),7.66%
15,Cc1ccc(CS(=O)(=O)Cc2nc(N)nc(N(C)C)n2)cc1,3.13%
16,CC(C)(C)c1cnc(CN2CCC(NC(=O)C3CCOCC3)CC2)o1,-11.9%
17,O=C(NCc1ccncc1)N(Cc1ccccc1F)C1CC1,-3.32%
18,CC(=O)N1CCCN(Cc2csc(-c3ncccn3)n2)CC1,7.08%
19,CCn1cnnc1C1CCN(C(=O)c2ccc3cc[nH]c3c2)CC1,5.16%
20,CCN1Cc2c(C(=O)NC(C)C)ncn2-c2ccccc2S1(=O)=O,-83.9%
21,Cc1cc(C)c2c(N3CCC(C(=O)N4CCOCC4)CC3)ncnc2n1,-11.1%
22,Cc1nc(-c2ccncc2)ncc1C(C)NC(=O)CN1CCOC1=O (stereo unspecified),3.11%
23,CCNC(=O)c1ccnc(N2CCCC(COc3ccccc3C)C2)c1 (stereo unspecified),2.08%

row,SMILES,cytotoxicity at 10 µM
1,Cc1noc(C)c1C1CCCN1CCC(=O)N1CCc2ccccc2C1 (stereo unspecified),2.39%
2,CN(Cc1cccc2ncccc12)C(=O)CCn1ccc(=O)[nH]c1=O,-134%
3,c1ccc(CN(Cc2ncc[nH]2)Cc2nccs2)cc1,6.35%
4,CCCc1nc(N2CCCN(c3ncccn3)CC2)c2cnn(C)c2n1,-1.18%
5,Cc1ccc(CN2CC[C@@H](NC(=O)c3cccnc3)[C@H](O)C2)o1,2.52%
6,CS(=O)(=O)NCC(=O)N[C@H]1CN(c2cnccn2)C[C@@H]1C1CC1,-7.24%
7,O=C(CN1CCCCC1)NCc1cccnc1-n1cnc2ccccc21,0.522%
8,CCCc1cc(C(=O)NC(COC)c2ccnn2C)no1 (stereo unspecified),-6.14%
9,CN(C)CC1(O)CCN(C(=O)c2cnc(-c3cccnc3)nc2)C1 (stereo unspecified),5.75%
10,CCc1cc(N2CCN3CCCCC3C2)n2nccc2n1 (stereo unspecified),-1.12%
11,CCC[C@H]1CN(Cc2nccn2C)C[C@@H]1NC(=O)C1(COC)CCC1,-3.7%
12,CCc1nc2ccccc2n1C(CC)C(=O)N(C)Cc1noc(C)n1 (stereo unspecified),2.23%
13,CN(Cc1ccon1)C1CCN(c2cccc(-c3cscn3)c2)CC1,-3.96%
14,Cc1nc(CNCc2cccc(OC34CCCN(CC3)C4)c2)n[nH]1 (stereo unspecified),-3.69%
15,O=c1cc(-c2cccnc2)nc(-c2ccc(CN3CC[C@H](O)C3)cc2)[nH]1,3.98%
16,CCNC(=O)[C@@H]1C[C@H](N)CN1C(=O)CCc1ccc(C)c(C)c1,3.45%
17,COc1ccc(CN(CC2CCCO2)C(=O)CN2CCCCC2=O)cc1 (stereo unspecified),-0.645%
18,CC(NC(=O)c1cccc(CCC(C)(C)O)c1)c1nnc(N)s1 (stereo unspecified),1.16%
19,COc1ccc(Cl)cc1C(C(=O)O)N1CCSCC1 (stereo unspecified),-10.8%
20,COc1ccc(CN2CCN(CC3CC3)[C@@H]3CS(=O)(=O)C[C@@H]32)cc1O,-0.931%
21,O=S(=O)(NCc1ccccc1)N1CCN(c2ncccn2)CC1,4.7%
22,CCCc1nnc(N2CCC(C3CCN(C)CC3)CC2)o1,-11.7%
23,CN(CCNC(=O)c1cccnc1)S(C)(=O)=O,-0.102%

row,SMILES,cytotoxicity at 10 µM
1,Cc1cc(F)ccc1OC1(C(=O)O)CCN(Cc2cccnc2)CC1,1.87%
2,Cc1ncsc1CCN(C)C(=O)CN1CCCCCC1=O,-7.67%
3,COc1ccc(OC2CCN(C(=O)c3cnc(C)s3)CC2)cc1,-18%
4,CCC(CO)(CO)NC(=O)C1CCC(=O)N(CCc2ccccc2)C1 (stereo unspecified),-2.78%
5,Cc1ccc(-c2ccnc(N3CCC4(CC3)CNC(=O)O4)n2)c(C)n1,-6.93%
6,N#Cc1nccnc1N1CCN(CCOCc2ccccc2)CC1,-18.4%
7,O=C(c1ccco1)N1CCC(n2cc(-c3ccsc3)nn2)CC1,1.41%
8,Cc1nc(C)c(Cn2ccnc2-c2cc(CN(C)C)cs2)s1,1.99%
9,CN(C)[C@H]1CN(C(=O)CCc2cccc(F)c2)C[C@@H]1C1CC1,-1.1%
10,Cc1cc(C)nc(NC2CCCN(CCCc3ccccc3)C2)n1 (stereo unspecified),2.49%
11,Cc1ccc2[nH]nc(C(=O)NCC3CCN(Cc4c[nH]cn4)C3)c2c1 (stereo unspecified),-15.1%
12,CS(=O)(=O)N1CCCC(C(=O)Nc2cnn(Cc3ccc(F)cc3)c2)C1 (stereo unspecified),-3.64%
13,CCOCCCNC(=O)Cc1cccs1,-10.2%
14,CCc1nccn1-c1cncc(C2CCCN2Cc2ccc(F)cc2)n1 (stereo unspecified),-1.44%
15,CNC(=O)c1ccc(C(=O)N2CCCC2c2c(C)nn(C)c2C)cn1 (stereo unspecified),-12.8%
16,NC(=O)C1CN(C(=O)Nc2ccccc2OCC(F)(F)F)CCO1 (stereo unspecified),-7.75%
17,Cn1cnc(S(=O)(=O)NCCN2CCCCCC2)c1Cl,-17.2%
18,CC(C)c1nc(C2CCCN(C(=O)CCn3cncn3)C2)no1 (stereo unspecified),-21.1%
19,c1ccc(-c2nc(CN3CCCC3Cn3cncn3)co2)cc1 (stereo unspecified),-1.99%
20,Cc1cc(C)n(CC2CCCCN2CC(=O)NC2CCOCC2)n1 (stereo unspecified),-9.01%
21,CC(C)c1nc(CN2CCCC(Cn3cncn3)C2)cs1 (stereo unspecified),-12.9%
22,Cc1cc(NC(=O)NCc2cccnc2OC(C)C)no1,-11.5%
23,COc1c(C2CCCN2C(=O)c2csc(C(C)C)n2)c(C)nn1C (stereo unspecified),-8.26%

row,SMILES,cytotoxicity at 10 µM
1,CC(C)c1n[nH]c(C2CN(C(=O)C3=COCC3)CCO2)n1 (stereo unspecified),-7.99%
2,c1ccc(Cc2noc(CNC3CCc4ncnn4C3)n2)cc1 (stereo unspecified),-5.99%
3,Cc1nnc2n1CCN(C(C(=O)NC1CC1)c1ccccc1)C2 (stereo unspecified),-2.94%
4,Cc1cc(C2CCCN2C(=O)c2cc3c(s2)CCC3)on1 (stereo unspecified),-13.4%
5,Cc1cc(C(C)NC(=O)N2CCC(n3cncn3)CC2)c(C)s1 (stereo unspecified),-15.9%
6,CCc1nc(CN2CCCN(C(=O)C(C)n3ccnc3)CC2)cs1 (stereo unspecified),-13.8%
7,CCc1nc(CN(C)C2CCN(CCc3ccccn3)C2)no1 (stereo unspecified),-0.168%
8,CC(Cc1c(F)cccc1F)NC(=O)Nc1cnn(CC(N)=O)c1 (stereo unspecified),-2.96%
9,Cc1csc(N2CCN(C(=O)CCC(=O)c3ccc(C)s3)CC2)n1,-3.09%
10,Cc1cc(C)n(CC2CCCN2Cc2c(C)noc2C)n1 (stereo unspecified),-4.08%
11,CCc1nc(C2CCCN2C(=O)CCn2cncn2)no1 (stereo unspecified),-5.63%
12,CNC(=O)[C@@H](c1ccccc1)N1CCC[C@H]1C(=O)NC1CCCCC1,2.35%
13,Cc1nc(O)cc(C2CCN(Cc3ccc(F)c(F)c3)C2)n1 (stereo unspecified),-11.3%
14,Cc1occc1C(=O)N1CCC2(CC1)CC(OCc1ccccn1)CO2 (stereo unspecified),-71.7%
15,O=C(NC1CC1)N1CCC2(CC1)C(=O)NCCN2Cc1ccccc1,-0.685%
16,COCCN1CCCn2c(nc(CNC(=O)COC)cc2=O)C1,-106%
17,COc1cc(CNCCc2nc(C)cs2)cc2c1OCCO2,-2.4%
18,COc1nn(C)c2c1CCCN(C(=O)c1cccc(C)n1)C2,-97.3%
19,Cc1nc(CN2CC[C@@H]3O[C@@H](C(=O)N4CCOCC4)C[C@@H]32)cs1,2.08%
